{"data": "Published values pooled from the literature"}
{"Structure (SMILES)": "O=c1[nH]c(CCl)nc2scc(-c3cccc(F)c3)c12", "organism": "Trypanosoma brucei", "test": "parasite growth, ATP luminescence", "setting": "24 h", "quantity": "EC50", "value": "1300 nM"}
{"Structure (SMILES)": "c1cc(-c2ccc3ncnc(Nc4ncco4)c3c2)cc(N2C[C@H]3C[C@@H]2CO3)c1", "organism": "Trypanosoma brucei", "test": "parasite growth, SYBR Green", "setting": "48 h", "quantity": "GI50", "value": "2100 nM"}
{"Structure (SMILES)": "C/C(=N\\NC(=O)/N=C(\\C)c1c(O)c2ccccc2oc1=O)c1c(O)c2ccccc2oc1=O", "organism": "Penicillium verrucosum", "test": "microbial growth, broth dilution", "setting": "48 h", "quantity": "MIC", "value": "62.5 µg/mL"}
{"Structure (SMILES)": "O=c1[nH]c(CCl)nc2scc(-c3ccccc3F)c12", "organism": "Trypanosoma brucei", "test": "parasite growth, ATP luminescence", "setting": "48 h", "quantity": "EC50", "value": "800 nM"}
{"Structure (SMILES)": "c1cc(-c2ccc3ncnc(Nc4ncco4)c3c2)nc(N2CCOCC2)c1", "organism": "Trypanosoma brucei", "test": "parasite growth, SYBR Green", "setting": "48 h", "quantity": "GI50", "value": "190 nM"}
{"Structure (SMILES)": "C/C(=N\\C1CCCCC1/N=C(\\C)c1c(O)c2ccccc2oc1=O)c1c(O)c2ccccc2oc1=O (stereo not drawn)", "organism": "Penicillium verrucosum", "test": "microbial growth, broth dilution", "setting": "48 h", "quantity": "MIC", "value": "62.5 µg/mL"}
{"Structure (SMILES)": "CN1CCN(c2cccc(-c3ccc4ncnc(Nc5ccc(Cl)c(Cl)c5)c4c3)c2)CC1", "organism": "Trypanosoma brucei", "test": "parasite growth, SYBR Green", "setting": "48 h", "quantity": "GI50", "value": "290 nM"}
{"Structure (SMILES)": "CCOC(=O)c1cnc2c([N+](=O)[O-])cc(C(F)(F)F)cc2c1NCCCn1ccnc1", "organism": "Trypanosoma brucei", "test": "parasite growth, resazurin", "setting": "72 h", "quantity": "EC50", "value": "8000 nM"}
{"Structure (SMILES)": "CC[C@H]1OC(=O)[C@H](C)[C@@H](O[C@H]2C[C@@](C)(OC)[C@@H](O)[C@H](C)O2)[C@H](C)[C@@H](O[C@@H]2O[C@H](C)C[C@H](N(C)C)[C@H]2O)[C@](C)(O)C[C@@H](C)/C(=N\\OCOCCOC)[C@H](C)[C@@H](O)[C@]1(C)O", "organism": "Enterococcus faecium", "test": "microbial growth", "setting": "clinical isolate", "quantity": "MIC90", "value": "> 128 µg/mL"}
{"Structure (SMILES)": "C/C(=N\\CCNCCNCC/N=C(\\C)c1c(O)c2ccccc2oc1=O)c1c(O)c2ccccc2oc1=O", "organism": "Penicillium verrucosum", "test": "microbial growth, broth dilution", "setting": "48 h", "quantity": "MIC", "value": "31.2 µg/mL"}
{"Structure (SMILES)": "CN1CCC(Nc2ncnc3ccc(-c4cccc(N5CCOCC5)c4)cc23)CC1", "organism": "Trypanosoma brucei", "test": "parasite growth, SYBR Green", "setting": "48 h", "quantity": "GI50", "value": "4700 nM"}
{"Structure (SMILES)": "C/C(=N\\CCNCC/N=C(\\C)c1c(O)c2ccccc2oc1=O)c1c(O)c2ccccc2oc1=O", "organism": "Penicillium verrucosum", "test": "microbial growth, broth dilution", "setting": "48 h", "quantity": "MIC", "value": "125 µg/mL"}
{"Structure (SMILES)": "CCS(=O)(=O)Oc1ccc(C=NNC(=O)CSc2nc3c(C)cccc3c(=O)n2-c2ccccc2)cc1", "organism": "Candida albicans", "test": "microbial growth, well diffusion", "setting": "20 µg/mL", "quantity": "inhibition zone", "value": "3 mm"}
{"Structure (SMILES)": "O=[N+]([O-])c1ccc(Nc2ncnc3ccc(-c4cccc(N5CCOCC5)c4)cc23)cc1C(F)(F)F", "organism": "Trypanosoma brucei", "test": "parasite growth, SYBR Green", "setting": "48 h", "quantity": "GI50", "value": "8.4 nM"}
{"Structure (SMILES)": "OC(Cn1cncn1)(Cn1cncn1)c1ccc(F)cc1F", "organism": "Candida albicans", "test": "microbial growth, broth dilution", "test system": "17546", "setting": "48 h", "quantity": "MIC", "value": "2 µM"}
{"Structure (SMILES)": "c1cc(-c2ccc3ncnc(Nc4ncco4)c3c2)nc(N2CCOCC2)n1", "organism": "Trypanosoma brucei", "test": "parasite growth, SYBR Green", "setting": "48 h", "quantity": "GI50", "value": "230 nM"}
{"Structure (SMILES)": "CC1(C)S[C@@H]2[C@H](NC(=O)[C@H](N)c3ccccc3)C(=O)N2[C@H]1C(=O)O", "organism": "Enterococcus faecium", "test": "microbial growth", "setting": "clinical isolate", "quantity": "MIC90", "value": "> 128 µg/mL"}
{"Structure (SMILES)": "CC(=O)N1CCN(c2ccc(OCC3COC(Cn4ccnc4)(c4ccc(Cl)cc4Cl)O3)cc2)CC1 (stereo not drawn)", "organism": "Candida albicans", "test": "microbial growth, broth dilution", "test system": "SP3876", "setting": "48 h", "quantity": "MIC", "value": "8 µM"}
